Source: PubChem BioAssay AID504775 (Broad Institute, 2011)
Hit rate of the full screen: of about 320,000 compounds, about 310 (0.097%) were called active.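 The calls were made as follows: active = mean replicate activation of at least 60% and every replicate at or above 60%; inconclusive = mean or all-replicate condition met, but not both; inactive = mean below 60% and not all replicates reaching 60%.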 Shown is part of a subset that was picked to be rich in actives.

Experiment: activators of SR-BI mediated DiI-HDL uptake, primary screen, ldlA[mSR-BI] CHO cells, DiI fluorescence (AID 504775);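 also: 0% = median plate neutral-control signal and 100% = twice that signal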
Conditions: 3 h, at 12.5 µM, stronger effect = higher value, 100 = double the neutral-control signal
Summary of the method: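 material = CHO ldlA[mSR-BI] cells | medium = Ham's F12 with 0.5% BSA, HEPES 25 mM, pH 7.4 | reagent = fluorescent DiI-HDL, 10 µg/mL final | compound dosing = single-point compound dose | incubation = 3 h, 37 °C | measured by = bottom-read fluorescence, 550/595 nm | measure = HDL uptake via cellular fluorescence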

activation, active:
CC1=CC(C)(C)Nc2ccc(OC(=O)C(Cc3ccccc3)N3C(=O)C4CCCCC4C3=O)cc21 (configuration not stated) 62.9%
CC(C)C(c1nnnn1CCc1ccccc1)N1CCN(C(=O)c2ccco2)CC1 (configuration not stated) 424%
O=C(NNS(=O)(=O)c1ccc([N+](=O)[O-])cc1)C1CCCCC1 62.5%
NS(=O)(=O)c1ccc(CNC(=S)NC(=O)c2ccco2)cc1 304%
COc1cc(S(=O)(=O)N2CCN(C(=O)C3CC3)CC2)ccc1NC(C)=O 60.7%
O=C(NC(=O)N1CCOCC1)c1ccccc1 67.4%
O=C(C1=C(O)C(=O)N(Cc2ccccc2)C1c1cccnc1)c1ccco1 (configuration not stated) 66.5%
CCCCOC(=O)c1[nH]c(C)c(C(=O)OC)c1C 176%
NC(=O)c1ncn([C@@H]2O[C@H](CN=C3NS(=O)(=O)c4ccccc43)[C@@H](O)[C@H]2O)n1 74.1%

activation, inactive:
COC1=CC(=O)OC(c2ccc(OC)cc2)C1 (configuration not stated) 14.1%
CCc1c(Nc2ccccc2Cl)nc(N)[nH]c1=O 15.3%
CCOc1cc(C(=O)N(Cc2ccccc2)c2ccc(C)cc2)ccc1OCC(=O)N1CCOCC1 -5.71%
Cc1ccc(S(=O)(=O)N2CCC(C(=O)N3CCCCCCC3)CC2)cc1 -7.71%
Cc1ccccc1N(C(=O)CNC(=O)c1cccs1)C(C(=O)NC1CCCC1)c1ccncc1 (configuration not stated) 4.44%
COc1ccc(/C=C/C(=O)OCC(=O)N2CCN(S(=O)(=O)c3ccc(C)cc3C)CC2)cc1OC -71.9%
NC(=O)C1(Nc2ccc([N+](=O)[O-])cc2)CCCC1 -13.2%
COc1ccc(CCNC(=O)c2ccc(NC(=O)CC3SC(N4CCCCC4)=NC3=O)cc2)cc1OC (configuration not stated) -66.6%
COc1cccc2oc(CCc3ccccc3)cc(=O)c12 4.54%
C1=C(N2CCOCC2)/C(=C/c2nc3ccccc3[nH]2)CC1 6.52%
O=C(NCc1ccccc1)c1cccc(NC(=O)C2CCCCC2)c1 -0.488%
c1ccc(C(=NNc2nc3ccccc3s2)c2ccccn2)cc1 -40.5%
CC(C)CN1CC(C)C(=O)N(c2ccccc2)C1=S (configuration not stated) 3.77%
CN(C)CCNC(=O)c1ccc(Cl)c2cc3ccccc3nc12 8.43%
CSCCC(NC(=O)COc1ccccc1)C(=O)N1CCN(c2cccc(C(F)(F)F)c2)CC1 (configuration not stated) -13.3%
COc1ccc(Cn2cc(CN3CCS(=O)(=O)N(Cc4ccc(-c5cccc(Cl)c5)cc4)C(C)C3=O)nn2)cc1 (configuration not stated) -34.7%
NS(=O)(=O)c1ccc(NC(=O)COC(=O)c2ccco2)cc1 -5.86%
NS(=O)(=O)c1ccc(CCNC(=O)c2ccc(Cl)c(S(=O)(=O)N3CCCCCC3)c2)cc1 -32.8%
Cc1nc(N)sc1-c1ccccc1 -11.1%
O=C1OCC2=C1C(c1ccc(Cl)cc1)c1cc3c(cc1O2)OCO3 (configuration not stated) -14%
Cc1csc(NC(=O)C2=COCCO2)n1 11%
O=C(O)c1ccc([N+](=O)[O-])cc1Sc1ccsc1 -7.71%
CC(C)=CCc1ccc(O)c(=O)cc1C(C)C -12.4%
COC(=O)CC(CC(=O)OC)n1cccc1 7.62%
CC(=O)OCC(=O)C1(O)CCC2C3CC(C)C4=CC(=O)CCC4(C)C3C(O)CC21C (configuration not stated) -0.166%
CC(=O)OC1CCC2C3CCC4=C(CC(F)C(=O)C4)C3CCC12C (configuration not stated) -3.99%
CN(C(=O)c1ccc(NC(=O)Cc2cccc(NC(=O)C3CCN(C(=O)c4ccccc4)CC3)c2)cc1)C1CC1 -15%
N#CC1=C(N)Oc2cc(N)ccc2C1c1ccccc1 (configuration not stated) 23.9%
Cc1ccc(C)c(S(=O)(=O)N(C)c2ccc(OC(=O)C3CCN(C(=O)c4ccc(F)cc4)CC3)cc2)c1 -12.3%
O=C(NNC(=O)c1ccc2ccccc2c1)c1ccc(Cl)cc1 17.1%
C(#CCN1CCOCC1)CCCN1CCOCC1 16.4%
O=[N+]([O-])c1ccc(N2CCOCC2)cc1 -9.57%
COc1ccc(C(CNC(=O)c2cccc(S(=O)(=O)Nc3ccc(Br)cc3)c2)N(C)C)cc1 (configuration not stated) 24.3%
CC(C)(C)OC(=O)N(Cc1ccccc1)Cc1ccc(OCc2cccc(NC(=O)c3ccccc3)c2)cc1 -30.4%
COc1ccc(CNC(=O)CN2C(=O)c3ccccc3S2(=O)=O)cc1 16.4%
O=C(CCCCCCCC(=O)N1CCCCC1)N1CCCCC1 7.36%
O=[N+]([O-])c1ccc(COc2ccccc2CN2CCOCC2)cc1 19.3%
COc1ccc(/C=C2/CCCc3ccccc3C2=O)cc1 -12.7%
COc1ccc(NS(=O)(=O)c2ccc(N3CCOCC3)c(NC(=O)/C=C/C(=O)O)c2)cc1 22.2%
COc1cc(/C=C/c2ccc(/C=C/c3cc(OC)c(OC)c(OC)c3)cc2)cc(OC)c1OC -51.2%
COC(=O)c1ccc(CNC(=O)Cn2cc(C)c(=O)[nH]c2=O)cc1 -1.85%
CCOc1cc(C2C(C(=O)c3ccco3)=C(O)C(=O)N2Cc2ccccc2)ccc1O (configuration not stated) 21.9%
CCCN(CCC)S(=O)(=O)c1cc2c(cc1Br)CCN2C(=O)CC -7.1%
CCOC(=O)[C@H]1[C@H]2COc3ccc(Cl)cc3[C@@H]2N2C(=O)c3cc(C)ccc3NC(=O)[C@@]12C 5.05%
C/C(=N\Nc1ccccc1)c1cccs1 13.7%
CN(CCc1ccccc1)C(=O)c1cccc(NC(=O)Cc2cccc(NC(=O)C3CCCN(C(=O)C4CCC4)C3)c2)c1 (configuration not stated) -26.9%
CC(NC(=O)c1ccccc1)C(=O)Nc1ccccc1 (configuration not stated) -16.6%
O=C1NC(=O)C(CCc2ccccc2)(c2ccccc2)N1 (configuration not stated) 20.8%
Cc1ccc(S(=O)(=O)CCC(=O)OCC(=O)N(C)Cc2ccccc2)cc1 31.8%
C=CCN1C=C(C(=O)c2ccccc2)C(=O)CC1 19.3%
O=C(COC(=O)c1ccc(O)cc1O)NC(=O)c1ccccc1 38.7%
S=C(Nc1ccccc1)Nc1ccc2ccccc2c1 -9.12%
NN=C(NN=Cc1ccccc1)c1ccccc1 1.04%
CCOc1ccc(CCNC(=O)COC(=O)C2CCN(S(=O)(=O)c3ccccc3)CC2)cc1OCC -35%
COc1ccc(CC(=O)N[C@@H]2c3cc(OC)c(OC)cc3C[C@H]2OCc2ccccc2)cc1 -26.8%
O=c1oc2ccccc2c(=O)c2ccccc12 23.4%
O=C1CC(c2ccccc2)C(=O)N2C(=O)CC(c3ccccc3)C(=O)N12 (configuration not stated) 16.5%
C#CCOCCOCCOCCNc1nc(N2CCN(C(=O)Cn3cc(CCO)nn3)CC2)nc(N2CCN(C(=O)Cn3cc(CCCN=C(N)N)nn3)CC2)n1 17.5%
CN(O)C(=S)c1ccccc1 24.5%
CC(C)(C)C(=O)Nc1cccc(-c2ccc[nH]2)n1 5.41%
CCCCC(=O)NC(c1ccc(OC)c(OC)c1)c1ccc2cccnc2c1O (configuration not stated) -3.38%
Oc1[nH]c2ccccc2c1N=Nc1c(F)c(F)c(F)c(F)c1F -15.7%
COc1ccc(CNC(=O)COC(=O)C2=Cc3ccccc3OC2)cc1 3.54%
O=[N+]([O-])c1ccc(N=NNc2ccc([N+](=O)[O-])cc2)cc1 5.77%
COc1ccc(S(=O)(=O)N2CCC(C(=O)N3CCOCC3)CC2)cc1OC 0.407%
NNc1cccc(C=Cc2ccccc2)cc1=O -16.6%
COc1cc2c(cc1CNC[C@H]1O[C@@H](n3cnc(C(N)=O)n3)[C@H](O)[C@@H]1O)OCO2 13.6%
COc1ccc(C2NCCCC2c2ccccc2)cc1 (configuration not stated) -26.9%
COc1ccc2c(c1)[C@H]1[C@H](CO2)[C@H](c2ccccc2)[C@]2(C)C(=O)Nc3cc(F)c(F)cc3C(=O)N12 -10.6%
COc1ccc(NC(=O)/C(N=Nc2cccc(S(=O)(=O)Nc3ccc(SC(F)F)cc3)c2)=C(\C)O)cc1 19.4%
CCN1C[C@@H]2[C@@H]3C(=O)N(C)C(=O)[C@@H]3[C@](C)(C1=O)N2C(=O)c1ccccc1 -27.8%
CN(Cc1ccccc1)C(=O)c1ccc(NC2=NC3CS(=O)(=O)CC3S2)cc1 (configuration not stated) -2.73%
CCCCN1CC(CO)Oc2cccc(F)c2S1(=O)=O (configuration not stated) 10.7%
Oc1cccc(CCc2ccccn2)c1 0.288%
COc1ccc(C2C(C(C)=O)=C(O)C(=O)N2Cc2cccnc2)cc1 (configuration not stated) 30%
N#CCc1c[nH]c2ccc([N+](=O)[O-])cc12 13.4%
O=C(NNS(=O)(=O)c1ccc(F)cc1)c1ccc([N+](=O)[O-])cc1Cl 4.85%
COC1C(CO)OC(n2cnc3c(=S)nc(N)[nH]c32)C1O (configuration not stated) 8.65%
